Experimental data taken from the RNAGym collection of RNA variant scans (doi:10.1101/gad.245936.114).
Fewer inactive variants are shown than the library holds.

B1: tRNA (parent)
chain: CUCUCGGUAGCCAAGUUGGUUUAAGGCGCAAGACUUUAAUUUAUCACUACGAAAUCUUGAGAUCGGGCGUUCGACUCGCCCCCGGGAGAUUUUUUCCUCGAGCAA

Variants of: B1
Assay: nonsense suppression (GFP-seq) (ratio to wild type); higher = more function; SUP4oc tRNA, yeast GFP reporter sort-seq
Summary of the method: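 Raffinose/galactose medium with 80 mg/L adenine was used to grow yeast carrying genome-integrated tRNA variants (~3% random-mutation library), RFP, and a galactose-driven GFP ochre reporter. Cells went into GFP/RFP bins, which were Illumina-sequenced, and variants with ≥100 reads and ≥30 cells were scored. Nonsense suppression (GFPSEQ) is the per-bin median GFP/RFP weighted by estimated cell share and expressed relative to the unmutated parent tRNA.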

Variant | nonsense suppression
C27U C77A | ≤ 0.026
G25C A31C G73A | ≤ 0.026
A30G C72G | 0.0409
G26C C81U | ≤ 0.026
G26U U71C | ≤ 0.026
G28C G67A | 0.0635
G28A C81U | 1.2
A30G C79U | 0.207
C27G A33U C34G C83G G85A | ≤ 0.026
G25A U70C G73U | ≤ 0.026
C29G A33G G67A U71G G86A | 1.12
G28U A33U | ≤ 0.026
C27G U57C G86C | ≤ 0.026
C27U | 0.183
C27A G84A G86C | ≤ 0.026
G26U G88C | ≤ 0.026
A30U G61A | 0.0365
G28U A60C | 0.669
G28A G61A | 0.8
C27U A54C | 0.0314
C27U A54U | 0.104
G25U C75U | ≤ 0.026
G28A G84A G86C | ≤ 0.026
C29U U35C U58G C64U G66C | ≤ 0.026

Variant | nonsense suppression
A30U A74U | 0.0497
A30U A74C | 0.0264
G28A C75G | 1.02
G25U C34U G59A | 1.15
C27A G61U G86U | ≤ 0.026
C27U C75A | 0.641
C29U C82U | 0.224
C29U G67C | ≤ 0.026
G26U G61A | ≤ 0.026
C27U G61C | 0.0306
C29U A31G | 0.0421
C27U A31C G61C | ≤ 0.026
G28A A60G | 1.07
C27A A30C A60G C77G C81A | ≤ 0.026
G28U U76A | ≤ 0.026
C29A G85A | 0.115
C27G U71G | ≤ 0.026
G26U A31G A54U U57C G73C | ≤ 0.026
G25U G28U C29G C72G C81A | ≤ 0.026
A30G G61C | 0.251
A30G G61A | 0.75
G28A C29U | 1.15
C27A U55G G61A C83G | ≤ 0.026
A30C A60U U63A G69C | ≤ 0.026

Variant | nonsense suppression
C27U U58A G59A | ≤ 0.026
C27G U57C G59U G86U | ≤ 0.026
G25C G28C A62U | ≤ 0.026
C27G C81G | ≤ 0.026
A30G U63C | 0.205
G28C A89G | 0.0403
G28U G61U | 0.191
G28U G61C | 0.321
G28C U55G | ≤ 0.026
G28C U55C | 0.183
G25A G61A G84C | ≤ 0.026
A30U C77U | ≤ 0.026
A30U C77G | 0.0332
G28C C79A G85C | 0.0328
C29U A31C C68U C77A | ≤ 0.026
G26A C29G A30G A33G | ≤ 0.026
C29G A87G | ≤ 0.026
G28C G84C | 0.239
C27A C83G G84C | ≤ 0.026
G28U G78A | 0.0292
G28U G78U | 0.0435
C27U G28A | 0.0265
C27A U35C G66C G88C | ≤ 0.026
G25A G32U U71G | ≤ 0.026

Variant | nonsense suppression
G25C A89U | ≤ 0.026
C29U C64U | 0.035
G26A A31C | ≤ 0.026
C29U C72U | 0.101
A30U A89U | 0.0434
C29U G65A C81U | 1.14
C27A C34G A60U C77U | ≤ 0.026
C29A A54U C56U G66C | ≤ 0.026
A30G G59A G73C | ≤ 0.026
C27U A74C | 0.0355
C27G U55A A60C | 0.809
G28A G78C | 0.0938
G25U U63G | 0.0371
G28U A30C A33G A54G U76C C79A | ≤ 0.026
A30G A54C | 0.077
A30G A54U | 1.2
G25U G61U C68U | ≤ 0.026
A30U U55G G78C A89C | ≤ 0.026
G26C G78U C82A | ≤ 0.026
G28U A54U | ≤ 0.026
G25A G73A | 0.0508
C29A C72A U76A | ≤ 0.026
G25U A60G G61A | ≤ 0.026
A30G A89C | 0.0603

Variant | nonsense suppression
A30G A89U | 0.0271
C27U G32C | ≤ 0.026
A30C U55A | ≤ 0.026
G26U A31C G65C | ≤ 0.026
C29U A30G A54C C75A | 0.0386
G28A G66C A87U | ≤ 0.026
A30G A74C | 0.0554
A30G A74G | 0.098
A30G A74U | 0.028
A30U G67A G73U A74G C81A | ≤ 0.026
C29A U57A G73A | ≤ 0.026
C29U C68U | 0.272
G28C U71C | 0.112
G28C C64U | 0.0765
C29U U71C | 0.0323
A30G A60G | 0.108
C27A U55C | 0.0902
G25U A54U G78C | ≤ 0.026
C27U A31U | 0.0324
A30U G32U C56A U58G | 1.11
A30G U55G U63G C64A | ≤ 0.026
A30G C77U | ≤ 0.026
C29U G84A | 0.0288
G26U G65C U71A G78U | ≤ 0.026

Variant | nonsense suppression
G28C G85U | 0.208
A30U U35G G65U | ≤ 0.026
G26A C77G | ≤ 0.026
G28A A31G | 0.98
A30U U58A G78U | 0.776
G25C C75A | 0.826
G28C G61A U63C | 0.041
G28A C34G G59A | ≤ 0.026
G26C A60C | 0.027
G26A U71G | ≤ 0.026
C27U C80U | 0.0446
G25U G73U | ≤ 0.026
G26U G28U | ≤ 0.026
A30G U71A | 0.05
A30G U71C | 0.035
G25C A54U | 0.0708
A30G A33U | ≤ 0.026
A30G A33G | 0.046
C27A G78U | 0.0309
C29U U63C G85A | 0.849
G28A C68U | 1.17
C27G A74C G86A | ≤ 0.026
G28A G67A | 0.209
G28C C34U | ≤ 0.026

Variant | nonsense suppression
C29A A30C | ≤ 0.026
C29A C75U | 0.0265
A30C A54U A60G A74U | ≤ 0.026
C27G U57C U58G G66A C68G | ≤ 0.026
G28A U63A C68G U70A G85C | ≤ 0.026
C29U G32U U57A A62G U63C G69C | ≤ 0.026
G26U C27G A30G U57G C64U G65C | ≤ 0.026
G25U C34A U71A U76A | ≤ 0.026
G28A U76C | 1.09
G28A U76G | ≤ 0.026
G26C G61A | ≤ 0.026
C27G C80U C83A | ≤ 0.026
C27U U63C | 0.0314
C27G C79A | ≤ 0.026
C29U U76A G84U | ≤ 0.026
G25C C27G | ≤ 0.026
A30U C81A | 0.0383
A30C U58G | 1.02
C27U G59U G61U G66U | ≤ 0.026
C27U A62G | ≤ 0.026
C27U A62U | 0.0346
G28U C34A A87U | ≤ 0.026
G26U A74C U76G | ≤ 0.026
